Test results taken from ChEMBL document CHEMBL3124924, “Bifunctional ethyl 2-amino-4-methylthiazole-5-carboxylate derivatives: synthesis and in vitro biological evaluation as antimicrobial and anticancer agents” (2014).
In brackets after ≈: the same amount, converted by molar mass. Activity calls are given as the source filed them. The rule behind the calls is not given here.

Tests used:
NCI-H226 = experiment: Cytotoxicity against human NCI-H226 cells assessed as growth inhibition at 10 uM after 48 hrs by SRB assay; type: functional; conditions: NCI-H226, 48 h, read-out: GI
Procedure, shortened: (§1)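 NCI-60 one-dose primary screen run by the NCI Drug Evaluation Branch across the full 60-line panel. Single high-dose treatment with 48 h continuous drug exposure. Cell growth estimated by sulforhodamine B protein staining. Results given as percent growth of treated cells and expressed as percentage growth inhibition.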

HOP-92 = experiment: Cytotoxicity against human HOP92 cells assessed as growth inhibition at 10 uM after 48 hrs by SRB assay; type: functional; conditions: HOP-92, 48 h, read-out: GI; procedure, shortened: as §1
UACC-62 = experiment: Cytotoxicity against human UACC62 cells assessed as growth inhibition at 10 uM after 48 hrs by SRB assay; type: functional; conditions: UACC-62, 48 h, read-out: GI; procedure, shortened: as §1
RPMI-8226 = experiment: Cytotoxicity against human RPMI8226 cells assessed as growth inhibition at 10 uM after 48 hrs by SRB assay; type: functional; conditions: RPMI-8226, 48 h, read-out: GI; procedure, shortened: as §1
LOX IMVI = experiment: Cytotoxicity against human LOXIMVI cells assessed as growth inhibition at 10 uM after 48 hrs by SRB assay; type: functional; conditions: read-out: GI; procedure, shortened: as §1
IGROV-1 = experiment: Cytotoxicity against human IGROV1 cells assessed as growth inhibition at 10 uM after 48 hrs by SRB assay; type: functional; conditions: IGROV-1, 48 h, read-out: GI; procedure, shortened: as §1
MDA-MB-468 = experiment: Cytotoxicity against human MDA-MB-468 cells assessed as growth inhibition at 10 uM after 48 hrs by SRB assay; type: functional; conditions: MDA-MB-468, 48 h, read-out: GI; procedure, shortened: as §1
SN12C = experiment: Cytotoxicity against human SN12C cells assessed as growth inhibition at 10 uM after 48 hrs by SRB assay; type: functional; conditions: read-out: GI; procedure, shortened: as §1
Escherichia coli [1] = experiment: Antibacterial activity against Escherichia coli ATCC 25922 assessed as growth inhibition after 48 hrs by two-fold serial dilution assay; type: functional; conditions: ATCC 25922, 48 h
Procedure, shortened: (§2)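 Twofold serial broth dilution run on compounds giving inhibition zones of 13 mm or more. Organisms pre-grown in suitable broth at 37 °C, 24 h for bacteria and 48 h for fungi. Dilution series 200, 100, 50, 25, 12.5, 6.25. Each 5 mL tube inoculated with 0.1 mL and incubated 37 °C for 48 h. Tubes scored for presence or absence of growth.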

A498 = experiment: Cytotoxicity against human A498 cells assessed as growth inhibition at 10 uM after 48 hrs by SRB assay; type: functional; conditions: A498, 48 h, read-out: GI; procedure, shortened: as §1
Candida albicans = experiment: Antifungal activity against Candida albicans ATCC 10231 assessed as growth inhibition at 1 mg/mL after 48 hrs by agar-cup diffusion method; type: functional; conditions: ATCC 10231, 48 h, read-out: DIZ
Procedure, shortened: (§3)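 Agar-cup diffusion: 1 mL of 6 h broth culture seeded per 100 mL molten sterile agar at 45 °C and poured into plates. 8 mm cups cut, each filled with 0.1 mL of 1 mg/mL test solution. Incubated 37 °C for 24 h, 48 h for C. albicans. DMSO control per organism. Inhibition zone diameter in mm, mean of three measurements.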

Bacillus spizizenii [2] = experiment: Antibacterial activity against Bacillus subtilis ATCC 6633 assessed as growth inhibition after 48 hrs by two-fold serial dilution assay; type: functional; conditions: ATCC 6633, 48 h; procedure, shortened: as §2
[3] = Cytotoxicity against human NCI-ADR-RES cells assessed as growth inhibition at 10 uM after 48 hrs by SRB assay; type: functional; conditions: read-out: GI; procedure, shortened: as §1
SK-MEL-2 = experiment: Cytotoxicity against human SK-MEL-2 cells assessed as growth inhibition at 10 uM after 48 hrs by SRB assay; type: functional; conditions: SK-MEL-2, 48 h, read-out: GI; procedure, shortened: as §1
SK-MEL-5 = experiment: Cytotoxicity against human SK-MEL-5 cells assessed as growth inhibition at 10 uM after 48 hrs by SRB assay; type: functional; conditions: SK-MEL-5, 48 h, read-out: GI; procedure, shortened: as §1
HCT-15 = experiment: Cytotoxicity against human HCT15 cells assessed as growth inhibition at 10 uM after 48 hrs by SRB assay; type: functional; conditions: HCT-15, 48 h, read-out: GI; procedure, shortened: as §1
PC-3 = experiment: Cytotoxicity against human PC3 cells assessed as growth inhibition at 10 uM after 48 hrs by SRB assay; type: functional; conditions: PC-3, 48 h, read-out: GI; procedure, shortened: as §1
K562 = experiment: Cytotoxicity against human K562 cells assessed as growth inhibition at 10 uM after 48 hrs by SRB assay; type: functional; conditions: K562, 48 h, read-out: GI; procedure, shortened: as §1
Escherichia coli [4] = experiment: Antibacterial activity against Escherichia coli ATCC 25922 assessed as growth inhibition at 1 mg/mL after 24 hrs by agar-cup diffusion method; type: functional; conditions: ATCC 25922, 24 h, read-out: DIZ; procedure, shortened: as §3
HT-29 = experiment: Cytotoxicity against human HT-29 cells assessed as growth inhibition at 10 uM after 48 hrs by SRB assay; type: functional; conditions: HT-29, 48 h, read-out: GI; procedure, shortened: as §1
Bacillus spizizenii [5] = experiment: Antibacterial activity against Bacillus subtilis ATCC 6633 assessed as growth inhibition at 1 mg/mL after 24 hrs by agar-cup diffusion method; type: functional; conditions: ATCC 6633, 24 h, read-out: DIZ; procedure, shortened: as §3
Pseudomonas aeruginosa [6] = experiment: Antibacterial activity against Pseudomonas aeruginosa ATCC 27853 assessed as growth inhibition at 1 mg/mL after 24 hrs by agar-cup diffusion method; type: functional; conditions: ATCC 27853, 24 h, read-out: DIZ; procedure, shortened: as §3
SF-268 = experiment: Cytotoxicity against human SF268 cells assessed as growth inhibition at 10 uM after 48 hrs by SRB assay; type: functional; conditions: SF-268, 48 h, read-out: GI; procedure, shortened: as §1
Staphylococcus aureus = experiment: Antibacterial activity against Staphylococcus aureus ATCC 6538 assessed as growth inhibition after 48 hrs by two-fold serial dilution assay; type: functional; conditions: ATCC 6538, 48 h; procedure, shortened: as §2
Escherichia coli [7] = experiment: Bactericidal activity against Escherichia coli ATCC 25922 after 18 hrs; type: functional; conditions: ATCC 25922, 18 h
Procedure, shortened: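 Continuation of the broth-dilution MIC test. A loopful from each tube without visible growth spread on a quarter of a Mueller-Hinton agar plate and incubated 18 h. Lowest concentration giving no growth on subculture taken as the MBC.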

Aspergillus niger = experiment: Antifungal activity against Aspergillus niger assessed as growth inhibition at 1 mg/mL after 24 hrs by agar-cup diffusion method; type: functional, organism-based; procedure, shortened: as §3
SW-620 = experiment: Cytotoxicity against human SW620 cells assessed as growth inhibition at 10 uM after 48 hrs by SRB assay; type: functional; conditions: SW-620, 48 h, read-out: GI; procedure, shortened: as §1
CCRF-CEM = experiment: Cytotoxicity against human CCRF-CEM cells assessed as growth inhibition at 10 uM after 48 hrs by SRB assay; type: functional; conditions: read-out: GI; procedure, shortened: as §1
[8] = Cytotoxicity against human UO31 cells assessed as growth inhibition at 10 uM after 48 hrs by SRB assay; type: functional; conditions: UO-31, 48 h, read-out: GI; procedure, shortened: as §1
SR = experiment: Cytotoxicity against human SR cells assessed as growth inhibition at 10 uM after 48 hrs by SRB assay; type: functional; conditions: read-out: GI; procedure, shortened: as §1
HCT-116 = experiment: Cytotoxicity against human HCT116 cells assessed as growth inhibition at 10 uM after 48 hrs by SRB assay; type: functional; conditions: HCT-116, 48 h, read-out: GI; procedure, shortened: as §1
Pseudomonas aeruginosa [9] = experiment: Antibacterial activity against Pseudomonas aeruginosa ATCC 27853 assessed as growth inhibition after 48 hrs by two-fold serial dilution assay; type: functional; conditions: ATCC 27853, 48 h; procedure, shortened: as §2

Cc1nc(N)sc1C(=O)Nc1ccc(F)cc1
inhibition of growth at 10 µM (NCI-H226): 5.62%
inhibition of growth at 10 µM (HOP-92): < 10%
inhibition of growth at 10 µM (UACC-62): 3.24%
inhibition of growth at 10 µM (RPMI-8226): < 10%
inhibition of growth at 10 µM (LOX IMVI): < 10%
inhibition of growth at 10 µM (IGROV-1): < 10%
inhibition of growth at 10 µM (MDA-MB-468): 9.63%
inhibition of growth at 10 µM (SN12C): 3.01%
MIC (Escherichia coli [1]): 50 µg/mL (≈ 199 µM)
inhibition of growth at 10 µM (A498): 3.67%
zone of inhibition at 1000 µg/mL (Candida albicans): > 13 mm
MIC (Bacillus spizizenii [2]): 25 µg/mL (≈ 99.5 µM)
inhibition of growth at 10 µM [3]: 2.36%
inhibition of growth at 10 µM (SK-MEL-2): 67.3%
inhibition of growth at 10 µM (SK-MEL-5): 6.65%
inhibition of growth at 10 µM (HCT-15): < 10%
inhibition of growth at 10 µM (PC-3): < 10%
inhibition of growth at 10 µM (K562): < 10%
zone of inhibition at 1000 µg/mL (Escherichia coli [4]): > 13 mm
inhibition of growth at 10 µM (HT-29): < 10%
zone of inhibition at 1000 µg/mL (Bacillus spizizenii [5]): > 13 mm
zone of inhibition at 1000 µg/mL (Pseudomonas aeruginosa [6]): > 13 mm
inhibition of growth at 10 µM (SF-268): < 10%
MIC (Staphylococcus aureus): 12.5 µg/mL (≈ 49.7 µM)
MBC (Escherichia coli [7]): 100 µg/mL (≈ 398 µM)
growth inhibition (GI) (Aspergillus niger): inactive
inhibition of growth at 10 µM (SW-620): < 10%
inhibition of growth at 10 µM (CCRF-CEM): < 10%
inhibition of growth at 10 µM [8]: 11.8%
inhibition of growth at 10 µM (SR): < 10%
inhibition of growth at 10 µM (HCT-116): < 10%

CCOC(=O)c1sc(NC(=O)c2cc(OC)c(OC)c(OC)c2)nc1C
inhibition of growth at 10 µM (NCI-H226): 12%
inhibition of growth at 10 µM (HOP-92): 53.1%
inhibition of growth at 10 µM (UACC-62): 11.5%
inhibition of growth at 10 µM (RPMI-8226): 17%
inhibition of growth at 10 µM (LOX IMVI): 3.7%
inhibition of growth at 10 µM (IGROV-1): < 10%
inhibition of growth at 10 µM (MDA-MB-468): 8.82%
inhibition of growth at 10 µM (SN12C): 7.38%
MIC (Escherichia coli [1]): 12.5 µg/mL (≈ 32.9 µM)
inhibition of growth at 10 µM (A498): 11.4%
zone of inhibition at 1000 µg/mL (Candida albicans): > 13 mm
MIC (Bacillus spizizenii [2]): 25 µg/mL (≈ 65.7 µM)
inhibition of growth at 10 µM [3]: 4.66%
MIC (Pseudomonas aeruginosa [9]): 50 µg/mL (≈ 131 µM)
inhibition of growth at 10 µM (SK-MEL-2): 69.1%
inhibition of growth at 10 µM (SK-MEL-5): 5.59%
inhibition of growth at 10 µM (HCT-15): 5.3%
inhibition of growth at 10 µM (PC-3): 35%
inhibition of growth at 10 µM (K562): 49%
zone of inhibition at 1000 µg/mL (Escherichia coli [4]): > 13 mm
inhibition of growth at 10 µM (HT-29): < 10%
zone of inhibition at 1000 µg/mL (Bacillus spizizenii [5]): > 13 mm
zone of inhibition at 1000 µg/mL (Pseudomonas aeruginosa [6]): > 13 mm
inhibition of growth at 10 µM (SF-268): 3.75%
MIC (Staphylococcus aureus): 6.25 µg/mL (≈ 16.4 µM)
MBC (Escherichia coli [7]): 12.5 µg/mL (≈ 32.9 µM)
growth inhibition (GI) (Aspergillus niger): inactive
inhibition of growth at 10 µM (SW-620): < 10%
inhibition of growth at 10 µM (CCRF-CEM): 11.7%
inhibition of growth at 10 µM [8]: 24.3%
inhibition of growth at 10 µM (SR): 21%
inhibition of growth at 10 µM (HCT-116): 4.01%
